In ChEMBL document CHEMBL4038281, “Competitive protein tyrosine phosphatase 1B (PTP1B) inhibitors, prenylated caged xanthones from Garcinia hanburyi and their inhibitory mechanism” (Bioorg Med Chem, 2017) one finds IC50 and Ki data, which are given here for 8 molecules.

The term IC50 denotes the concentration at which inhibition is half-maximal.

Where only a bound is given, the exact number is not on record here.

The target of experiment [1] is T1, Tyrosine-protein phosphatase non-receptor type 1 (Homo sapiens, UniProt P18031).
T1 sequence (P18031 whole entry): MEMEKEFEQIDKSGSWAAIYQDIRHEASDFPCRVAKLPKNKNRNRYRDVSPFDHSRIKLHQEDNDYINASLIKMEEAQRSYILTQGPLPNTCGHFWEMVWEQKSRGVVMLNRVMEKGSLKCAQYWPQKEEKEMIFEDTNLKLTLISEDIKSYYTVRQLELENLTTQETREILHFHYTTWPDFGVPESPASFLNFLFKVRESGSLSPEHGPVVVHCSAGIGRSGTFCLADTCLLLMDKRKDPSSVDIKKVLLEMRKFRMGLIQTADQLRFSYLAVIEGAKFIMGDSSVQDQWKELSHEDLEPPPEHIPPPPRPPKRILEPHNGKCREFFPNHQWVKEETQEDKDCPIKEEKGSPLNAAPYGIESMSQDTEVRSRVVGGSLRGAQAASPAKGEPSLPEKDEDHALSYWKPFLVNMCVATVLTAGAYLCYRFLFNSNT
Nature of the experiment: Inhibition of recombinant human PTP1B (1 to 322 residues) expressed in Escherichia coli using pNPP as substrate incubated for 10 mins measured for 30 mins by spectrometric analysis. A digest of the protocol: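 Enzyme (1 mg/mL stock) was mixed with sample in DMSO and 4 mM pNPP stock in 25 mM Tris-HCl pH 7.5, 1 mM EDTA, 2 mM b-mercaptoethanol and 1 mM DTT.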

The target of experiment [2] is T1, Tyrosine-protein phosphatase non-receptor type 1. Nature of the experiment: Inhibition of recombinant human PTP1B (1 to 322 residues) expressed in Escherichia coli using pNPP as substrate by Dixon plot analysis. A digest of the protocol: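 Initial velocity with pNPP was recorded over a range of inhibitor concentrations in 25 mM Tris-HCl (pH 7.5) buffer with EDTA, b-mercaptoethanol and DTT at 37 °C, read at 405 nm. Data were fitted by nonlinear regression, and inhibition constants were taken from Dixon plots.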

Experiment [3] shares this target. In words: Inhibition of recombinant human PTP1B (1 to 322 residues) expressed in Escherichia coli using pNPP as substrate preincubated for 60 mins followed by substrate addition measured at 30 secs interval for 10 mins by UV-spectrophotmetric method. The following applies: read-out: Ki(app). A digest of the protocol: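 Activity was read continuously by UV spectrophotometry for 10 min, giving progress curves of 20 points at 30 s intervals. Fixed substrate and several inhibitor levels were used, and any lag was excluded. vi, vs and Kobs were obtained by fitting the progress curves.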

For `CC(C)=CCc1c2c(c(O)c3c1O[C@]14C(=C[C@@H]5C[C@H]1C(C)(C)O[C@@]4(/C=C(/C)CO)C5=O)C3=O)C=CC(C)(C)O2`, the IC50 in experiment [1] was found to be 70.2 µM. The Ki in experiment [2] amounted to 29300 nM.
On to `CO[C@@H]1C2C(=O)c3c(O)c(C/C=C(\C)CCC=C(C)C)c(O)c(CC=C(C)C)c3O[C@@]23[C@H]2C[C@@H]1C(=O)[C@]3(C/C=C(/C)C(=O)O)OC2(C)C` (stereo partly specified), for which, in experiment [1], the IC50 worked out at 0.93 µM. In addition, the Ki in experiment [2] came out at 390 nM.
The corresponding values for `CC(C)=CCC/C(C)=C/Cc1c(O)c(CC=C(C)C)c2c(c1O)C(=O)C1=C[C@@H]3C[C@H]4C(C)(C)O[C@@](C/C=C(/C)C(=O)O)(C3=O)[C@@]14O2` [GAMBOGENIC ACID] are 3.47 µM and 1210 nM.
The like results for `CO[C@@H]1C2C(=O)c3c(O)c4c(c(CC=C(C)C)c3O[C@@]23[C@H]2C[C@@H]1C(=O)[C@]3(C/C=C(/C)C(=O)O)OC2(C)C)O[C@](C)(CCC=C(C)C)C=C4` (stereo partly specified) were, in that order, 0.74 µM and 300 nM.
With `CC(C)=CCC[C@]1(C)C=Cc2c(O)c3c(c(CC=C(C)C)c2O1)O[C@]12C(=C[C@@H]4C[C@H]1C(C)(C)O[C@@]2(C/C=C(/C)C(=O)O)C4=O)C3=O` [GAMBOGIC ACID], the IC50 in experiment [1] amounted to 0.47 µM. In addition, the Ki in experiment [2] worked out at 190 nM; in experiment [3], 499 nM.
For `COC1=C2C(=O)c3c(O)c4c(c(CC=C(C)C)c3O[C@@]23[C@H]2C[C@@H]1C(=O)[C@]3(CC=C(C)C)OC2(C)C)O[C@](C)(CCC=C(C)C)C=C4`, the IC50 in experiment [1] was found to be 12.8 µM. Moreover, the Ki in experiment [2] was 4380 nM.
The corresponding values for `CO[C@@H]1C2C(=O)c3c(O)c4c(c(CC=C(C)C)c3O[C@@]23[C@H]2C[C@@H]1C(=O)[C@]3(C/C=C(/C)C(=O)O)OC2(C)C)OC(C)(C)C=C4` (stereo partly specified) are 4.44 µM and 1750 nM.
For `CC(C)=CCc1c2c(c(O)c3c1O[C@]14C(=C[C@@H]5C[C@H]1C(C)(C)O[C@@]4(CC=C(C)C)C5=O)C3=O)C=CC(C)(C)O2`, the IC50 in experiment [1] is above 200 µM.
